From ChEMBL document CHEMBL1629542, “Epigallocatechin gallate inactivates clinical isolates of herpes simplex virus” (Antimicrob Agents Chemother, 2008)
Active and inactive are the calls of the source. The calls are words filed in the database; no cut-off is given here.

How the values were obtained:
[1] = tested on: Human alphaherpesvirus 1; experiment: Antiviral activity against Human herpesvirus 1 isolate P38 infected in African green monkey vero cells assessed as log reduction in viral titer at 100 uM after 40 to 60 mins; assay type: functional
Method in brief: (§1)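 In the time course, HSV-1 clinical isolates (clarified Vero supernatants) were exposed to 100 μM EGCG for varying times up to 60 min. Residual infectivity was then titrated on Vero cells by 5-day CPE endpoint with Reed-Muench calculation. Mean ± SD of three separate experiments.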

[2] = tested on: Human alphaherpesvirus 1; experiment: Antiviral activity against Human herpesvirus 1 isolate P32 infected in African green monkey vero cells assessed as reduction in viral titer; assay type: functional, organism-based; settings: Human alphaherpesvirus 1, isolate P32, Vero
Method in brief: (§2)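 Laboratory HSV-1 F1 or patient-swab HSV-1 isolates were prepared as clarified Vero supernatants. They were incubated 1 h with a range of EGCG concentrations in RPMI 1640/1% FCS at pH 7.4. Titres were determined on Vero cells by 5-day CPE endpoint (Reed-Muench). IC99 was read graphically as 99% titre drop from untreated; mean ± SD, three experiments.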

[3] = tested on: Human alphaherpesvirus 1; experiment: Antiviral activity against Human herpesvirus 1 isolate P42 infected in African green monkey vero cells assessed as log reduction in viral titer at 100 uM after 30 mins; assay type: functional; method in brief: as §1
[4] = tested on: Human alphaherpesvirus 2; experiment: Antiviral activity against Human herpesvirus 2 isolate P12 infected in African green monkey CV1 cells assessed as log reduction in viral titer at 12.5 uM; assay type: functional, CV-1
Method in brief: (§3)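 HSV-2 patient-swab isolates were grown as clarified CV-1 supernatants and incubated 1 h with a range of EGCG concentrations (RPMI 1640/1% FCS, pH 7.4). They were titrated on CV-1 cells from 10-fold dilutions by 5-day CPE at 37°C, with Reed-Muench TCID50. IC99 was derived graphically as 99% reduction from zero-drug titre; mean ± SD, three experiments.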

[5] = tested on: Human alphaherpesvirus 1; experiment: Antiviral activity against Human herpesvirus 1 isolate P56 infected in African green monkey vero cells assessed as log reduction in viral titer at 100 uM within 10 mins; assay type: functional; method in brief: as §1
[6] = tested on: Human alphaherpesvirus 2; experiment: Antiviral activity against Human herpesvirus 2 isolate P27 infected in African green monkey CV1 cells assessed as log reduction in viral titer at 100 uM within 20 mins; assay type: functional, CV-1
Method in brief: (§4)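 Time course: clarified CV-1 supernatant of HSV-2 (clinical isolates or strain 333) was exposed to 100 μM EGCG for increasing times. It was then titrated by tenfold dilution on CV-1 cells, three wells per dilution, for 5 days at 37°C with CPE read-out. Reed-Muench TCID50 was compared with the untreated titer. Mean of three separate experiments.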

[7] = tested on: Human alphaherpesvirus 2; experiment: Antiviral activity against Human herpesvirus 2 isolate P27 infected in African green monkey CV1 cells assessed as log reduction in viral titer at 12.5 uM; assay type: functional, CV-1
Method in brief: (§5)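 HSV-2 (clinical swab isolates or strain 333) was grown in CV-1 cells and used as clarified supernatant. Virus was exposed to graded EGCG for 1 h in RPMI 1640 with 1% FCS, pH 7.4. Tenfold dilutions were titrated on CV-1 cells, three wells each, 5 days at 37°C, scoring CPE. TCID50 was calculated by Reed-Muench. IC99 was read graphically as 99% titer drop from the zero-concentration titer. Mean of three experiments.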

[8] = tested on: Human alphaherpesvirus 1; experiment: Antiviral activity against Human herpesvirus 1 F1 assessed as damage of viral particle at 100 uM after 2 hrs by electron microscopy; assay type: functional, organism-based
[9] = tested on: Human alphaherpesvirus 1; experiment: Antiviral activity against Human herpesvirus 1 isolate P25 infected in African green monkey vero cells assessed as log reduction in viral titer at 100 uM after 30 mins; assay type: functional; method in brief: as §1
[10] = tested on: Human alphaherpesvirus 1; experiment: Antiviral activity against Human herpesvirus 1 isolate P56 infected in African green monkey vero cells assessed as log reduction in viral titer at 100 uM after 30 mins; assay type: functional; method in brief: as §1
[11] = tested on: Human alphaherpesvirus 1; experiment: Antiviral activity against Human herpesvirus 1 isolate P25 infected in African green monkey vero cells assessed as log reduction in viral titer at 50 uM; assay type: functional; method in brief: as §2
[12] = tested on: Human alphaherpesvirus 2; experiment: Antiviral activity against Human herpesvirus 2 isolate P11 infected in African green monkey CV1 cells; assay type: functional, organism-based; settings: Human alphaherpesvirus 2, isolate P11, CV-1; method in brief: as §3
[13] = tested on: Human alphaherpesvirus 2; experiment: Antiviral activity against Human herpesvirus 2 strain 333 strain 333 infected in African green monkey CV-1 cells; assay type: functional, cell-based; settings: Human alphaherpesvirus 2, strain 333, CV-1; method in brief: as §5
[14] = tested on: Human alphaherpesvirus 2; experiment: Antiviral activity against Human herpesvirus 2 isolate P27 infected in African green monkey CV1 cells assessed as log reduction viral titer at 50 uM; assay type: functional, CV-1; method in brief: as §5
[15] = tested on: Human alphaherpesvirus 1; experiment: Binding affinity to Envelope glycoprotein D in Human herpesvirus 1 F1 assessed as macromolecular complex formation by SDS-PAGE
Method in brief: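 Purified HSV-1 gB or gD (500 to 700 μg/ml) was incubated with EGCG (250 μg/ml; 545 μM) in 0.1 M potassium phosphate, pH 7.0, at 35°C for 24 h. Products were denatured at 50°C for 15 min in sample buffer and run on 6.5% SDS-PAGE. Bands were stained with Coomassie blue to detect higher-molecular-weight complexes.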

[16] = tested on: Human alphaherpesvirus 2; experiment: Antiviral activity against Human herpesvirus 2 isolate P22 infected in African green monkey CV1 cells assessed as log reduction in viral titer at 100 uM within 20 mins; assay type: functional, CV-1; method in brief: as §4
[17] = tested on: Human alphaherpesvirus 2; experiment: Antiviral activity against Human herpesvirus 2 isolate P22 infected in African green monkey CV1 cells assessed as log reduction in viral titer at 12.5 uM; assay type: functional, CV-1; method in brief: as §5
[18] = tested on: Human alphaherpesvirus 2; experiment: Antiviral activity against Human herpesvirus 2 isolate P22 infected in African green monkey CV1 cells assessed as log reduction viral titer at 50 uM; assay type: functional, CV-1; method in brief: as §5
[19] = tested on: Human alphaherpesvirus 1; experiment: Antiviral activity against Human herpesvirus 1 F1 infected in African green monkey CV1 cells assessed as log reduction in viral titer at 100 uM; assay type: functional, CV-1
[20] = tested on: Human alphaherpesvirus 1; experiment: Antiviral activity against Human herpesvirus 1 isolate P56 infected in African green monkey vero cells assessed as log reduction in viral titer at 100 uM within 20 mins; assay type: functional; method in brief: as §1
[21] = tested on: Human alphaherpesvirus 1; experiment: Antiviral activity against Human herpesvirus 1 isolate P25 infected in African green monkey vero cells assessed as reduction in viral titer; assay type: functional, organism-based; settings: Human alphaherpesvirus 1, isolate P25, Vero; method in brief: as §2
[22] = tested on: Human alphaherpesvirus 1; experiment: Antiviral activity against Human herpesvirus 1 isolate P56 infected in African green monkey vero cells assessed as reduction in viral titer; assay type: functional, organism-based; settings: Human alphaherpesvirus 1, isolate P56, Vero; method in brief: as §2
[23] = tested on: Human alphaherpesvirus 1; experiment: Antiviral activity against Human herpesvirus 1 isolate P25 infected in African green monkey vero cells assessed as log reduction in viral titer at 100 uM after 40 to 60 mins; assay type: functional; method in brief: as §1

## O=C(O[C@@H]1Cc2c(O)cc(O)cc2O[C@@H]1c1cc(O)c(O)c(O)c1)c1cc(O)c(O)c(O)c1 [EPIGALOCATECHIN GALLATE]
[1]
  FC: 3
[2]
  IC99: 16 µM
[3]
  FC: 2
[4]
  FC: >=2
[5]
  FC: 2
[6]
  FC: 3
[7]
  FC: >=2
[8]
  Activity: Active
[9]
  FC: 2
[10]
  FC: 2
[11]
  FC: 2
[12]
  IC99: 12.5 µM
[13]
  IC99: 25 µM
[14]
  FC: >4
[15]
  Activity: Active
[16]
  FC: 3
[17]
  FC: >=2
[18]
  FC: >4
[19]
  FC: 3.5
[20]
  FC: 3
[21]
  IC99: 45.4 µM
[22]
  IC99: 18.3 µM
[23]
  FC: 3
